Measured values pooled from the literature.
Lines come from different studies, so protocols differ.
SLC6A2: Sodium-dependent noradrenaline transporter (SLC6A2, Homo sapiens, UniProt P23975)
MPO: Myeloperoxidase (MPO, Homo sapiens, UniProt P05164)
CASK: Peripheral plasma membrane protein CASK (CASK, Homo sapiens, UniProt O14936)

Compound	target	assay	test system	conditions	endpoint	value
CCCCC[C@H](O)/C=C/[C@H]1C(=O)C[C@H](O)[C@@H]1C/C=C\CCCC(=O)O	Prostaglandin D2 receptor (PTGDR, Homo sapiens, UniProt Q13258)	G protein activation, agonist, BRET	–	–	Emax	101%
Cc1cc(O)c(-c2ccc([C@@H](C)CN(C)C)cc2)c2c1[nH]c(=O)c1sccc12	Extracellular serine/threonine protein kinase FAM20C (FAM20C, Homo sapiens, UniProt Q8IXL6)	cell-free assay, inhibitor	–	0.1 µM, lysate	inhibition	-0.829%
CNC(=O)[C@@]12C[C@@H]1[C@@H](n1cnc3c(Nc4ccccc4)nc(C#Cc4ccc(Cl)s4)nc31)[C@H](O)[C@@H]2O	SLC6A2	ligand displacement, radioligand	–	10 µM	inhibition	77%
COc1ccc2oc(-c3ccc4nc(N)oc4c3)c/c(=N\c3ccccc3NC(=O)CCN)c2c1	Fibroblast growth factor receptor 1 (FGFR1, Homo sapiens, UniProt P11362, V561M)	binding	–	1 µM	remaining binding	97%
O[C@@H]1[C@H](O)[C@@H]2C[C@@H]2[C@H]1n1cnc2c(NCCC3CC3)ncnc21	SLC6A2	transporter uptake, inhibitor, radiometric	HEK293	10 µM	inhibition	0%
NC/C(=C\F)COc1cccc(Cn2c(=S)[nH]c(=O)c3[nH]cnc32)c1	MPO	enzyme activity, inhibitor, fluorescence	–	1.4 nM	inhibition	17.2%
N#CC[C@@]12C[C@@H]1[C@@H](n1cnc3c(NCCCCCCc4ccccc4)nc(I)nc31)[C@H](O)[C@@H]2O	SLC6A2	transporter uptake, inhibitor, radiometric	HEK293	10 µM	inhibition	0%
COc1ccc(Cl)cc1-c1cc(=O)[nH]c(=S)n1CC(N)=O	MPO	enzyme activity, inhibitor	–	10 µM	remaining activity	2.31%
C1=C/COCc2cc(ccc2OCCN2CCCC2)Nc2nccc(n2)-c2cccc(c2)COC/1	CASK	binding	–	0.1 µM	remaining binding	81%
CC(=O)N[C@@H](C)c1cc(Cl)ccc1C1CCN(C(=O)[C@@H]2CN(C(C)(C)C)C[C@H]2c2ccc(F)cc2F)CC1	Melanocortin receptor 4 (MC4R, Homo sapiens, UniProt P32245)	cAMP, agonist	–	–	Emax	104%
CCCCC(=O)Nc1ccc(-c2ccc3ncn(CCC)c(=O)c3c2)cn1	CASK	binding, competition with immobilised ligand	–	0.5 µM	remaining binding	100%
CCOC(=O)[C@@]12C[C@@H]1[C@@H](n1ccc3c(NCCCCc4ccccc4)nc(C#Cc4ccccc4)nc31)[C@H](O)[C@@H]2O	SLC6A2	ligand displacement, radioligand	–	10 µM	inhibition	81%
CC(C)OCCn1c(=S)[nH]c(=O)c2[nH]ccc21	MPO	enzyme activity, inhibitor	–	0.3125 µM	remaining activity	67.4%
